In ChEMBL document CHEMBL1144865, “N-aminoimidazole derivatives inhibiting retroviral replication via a yet unidentified mode of action” (J Med Chem, 2003):

Legend:
[1] = system: Simian immunodeficiency virus; assay: Concentration required to inhibit the viral (SIV mac251) cytopathic effect by 50% in MT-4 cells.; format: functional, organism-based, MT4
In short: (§1)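 Virus-infected MT-4 cells cultured with serial compound dilutions; viability measured 5 days after infection by MTT tetrazolium colorimetric read-out. The value is the concentration protecting 50% of cells from viral cytopathic effect. Averages ± SD from at least two independent experiments. HIV-2 and SIV stocks came from infected MT-4 culture supernatants.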

[2] = system: Human immunodeficiency virus 1; assay: Concentration required to inhibit the viral (HIV-1 IIIB strain) cytopathic effect by 50% in MT-4 cells.; format: functional, organism-based; settings: Human immunodeficiency virus 1, MT4; in short: as §1
[3] = system: Human immunodeficiency virus 2; assay: Concentration required to inhibit the viral (HIV-2 ROD) cytopathic effect by 50% in MT-4 cells.; format: functional, organism-based, MT4; in short: as §1
MT4 = assay: Concentration that reduced the MT-4 cell viability by 50%.; format: functional, Homo sapiens
In short: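 Mock-infected MT-4 cells, run in parallel with the antiviral assay, were exposed to compound. Viability on day 5 was read by MTT colorimetry. The value is the concentration lowering viability by 50%. Averages ± SD from at least two independent experiments.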

[4] = system: Human immunodeficiency virus 1; assay: Concentration required to inhibit the viral (HIV-1 NL4.3 strain) cytopathic effect by 50% in MT-4 cells.; format: functional, organism-based; settings: Human immunodeficiency virus 1, MT4; in short: as §1
[5] = system: Human immunodeficiency virus 1; assay: Concentration required to inhibit the viral (HIV-1 NNRTI resistant strain) cytopathic effect by 50% in MT-4 cells.; format: functional, organism-based; settings: Human immunodeficiency virus 1, MT4
In short: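 MT-4 cells infected with HIV-1(III_B)-derived strain S0561945 (K103N + Y181C RT mutations, NNRTI-resistant). Cultured with varying compound concentrations; viability read on day 5 post-infection by MTT tetrazolium colorimetry. Value is the concentration giving 50% protection against virus-induced cytopathic effect. Cytotoxicity measured in parallel on mock-infected cells at day 5. Averages ± SD from at least two independent experiments.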

[6] = Simian immunodeficiency virus, mac251, MT4
[7] = Human immunodeficiency virus 2, MT4

SMILES	IC50 [1, 6] [µM]	IC50 [2] [µM]	IC50 [3, 7] [µM]	CC50 (MT4; Homo sapiens, MT4) [µM]	IC50 [4] [µM]	IC50 [5] [µM]	IC50 ([1]; mt4) [µM]	IC50 ([3]; mt4) [µM]	CC50 (MT4) [µM]
COc1cccc(Nn2cnc(C)c2-c2ccccc2)c1	> 34.4	> 34.4	> 34.4	34.4	> 34.4				
COC(=O)c1c(C)ncn1Nc1cccc(Cl)c1	> 107	> 107	> 107	107	> 107				
CC1N=C(S)N(Nc2ccccc2)C1c1ccccc1 (configuration not stated)	> 191	> 191	> 191	191	> 191				
Cc1nc(S)n(Nc2ccc(Cl)cc2)c1-c1ccccc1	> 134	> 134	> 134	134	> 134				
Cc1ncn(Nc2ccccc2)c1-c1ccccc1	> 52.2		> 52.2	52.2					
CC1N=C(S)N(Nc2cccc(F)c2)C1c1ccccc1 (configuration not stated)	33.8	> 108	> 108	108	18.4	≥ 43.4			
Cc1cccc(NN2C(S)=NC(C(C)C)C2c2ccccc2)c1 (configuration not stated)	> 42.6	> 42.6	> 42.6	42.6	> 42.6	> 42.6			
CC1N=C(S)N(Nc2ccccc2)C1C (configuration not stated)	> 181	> 181	> 181	181	> 181				
Cc1nc(S)n(Nc2cccc(Cl)c2)c1-c1ccc(Br)cc1	> 33.2	> 33.2	> 33.2	33.2	> 33.2				
Cc1ncn(Nc2ccccc2)c1C	> 351	> 351	> 351	351	> 351				
Cc1ncn(Nc2cccc(Cl)c2)c1-c1cccc(C(=O)O)c1	> 161	> 161	> 161	161	> 161				
COc1ccc(-c2c(C)nc(S)n2Nc2cccc(Cl)c2)cc1	10.1	> 38.7	> 38.7	38.7	> 38.7	> 38.7			
COc1cccc(NN2C(S)=NC(C)C2c2ccccc2)c1 (configuration not stated)	> 38	4.78	> 38	38	9.79	> 38			
Cc1nc(S)n(Nc2cccc(Cl)c2)c1-c1cccc(Br)c1	1.75	8.54	10.5	44	5.6	3			
Cc1nc(S)n(Nc2cccc(Cl)c2)c1-c1ccc(Cl)cc1	7.71	> 40.8	> 40.8	40.8	> 40.8	> 40.8			
Cc1ncn(Nc2cccc(Cl)c2)c1C							> 214	> 214	214
CC1N=C(S)N(Nc2cccc(Cl)c2)C1c1cccc(C(=O)O)c1 (configuration not stated)	> 120	> 120	> 120	120	> 120				
CC1N=C(S)N(Nc2cccc(Br)c2)C1c1ccccc1 (configuration not stated)	2.72	9.96	> 44.2	44.2	4.52	5.77			
Cc1cccc(Nn2cnc(C)c2-c2cccc(C(N)=O)c2)c1	> 162	> 162	> 162	162	> 162				
COC(=O)C1C(C)N=C(S)N1Nc1cccc(Cl)c1 (configuration not stated)	> 190	> 190	> 190	190	> 190				
Clc1cccc(Nn2cnc3c2CCCC3)c1							> 67.3	> 67.3	67.3
CSc1nc(C)c(-c2ccccc2)n1Nc1cccc(Cl)c1	> 42.1	> 42.1	> 42.1	42.1	> 42.1				
Cc1cccc(NN2C(S)=NC(C)C2c2cccc(C#N)c2)c1 (configuration not stated)	> 45.6	> 45.6	> 45.6	45.6	> 45.6				
Cc1cccc(Nn2cnc(C)c2-c2cccc(C#N)c2)c1	> 44.7	> 44.7	> 44.7	44.7	> 44.7				
CC1N=C(S)N(Nc2cccc([N+](=O)[O-])c2)C1c1ccccc1 (configuration not stated)	7.54	7.29	> 48.3	48.3	11.2	42.2			
